Source: PubChem
Most compounds without a hit are left out; they make up all but 2.7% or so of the library.
p97 inhibitor = inhibitors of human p97 ATPase; recombinant p97 ATPase, Kinase-Glo ATP luminescence, 3 h; AID 1481; 220,000 tested, 0.42% active; P55072; inhibition, % at 8 µM; in the data active = inhibition above about 15%
L929 necroptosis = L929 zVAD cell death inhibition; L929 zVAD necroptosis rescue, ATP luminescence, 24 h; with zVAD 60 µM; viability rescue, % at 10 µM; 220,000 tested, 0.38% active; AID 1377;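 active = activation, scaled between plate controls, above about 75%, limit read from the data; inactive = activation under that limit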
Wee1 degr inh = inhibitors of human Wee1 degradation | P30291 | HeLa Luc-Wee1K328M stability, luciferase luminescence; 100% = proteasome inhibitor MG132 effect | reporter increase, % at 5 µM | 220,000 tested, 1.2% active;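 active = activation above the mean of all tested compounds plus 3 SD, set per screening run, cut at about 8.8% in these data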;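 note: cells exposed to compound for 20 h before luminescence read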
PfM18AAP inh = PfM18AAP enzyme inhibition; recombinant PfM18AAP, H-Glu-NHMec fluorogenic cleavage; 290,000 tested, 1.2% active; inhibition, % at 7.35 µM;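 active = inhibition above the campaign mean inhibition over all tested compounds plus 3 SD, cut at about 28% in these data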
RBBP9 inh = human RBBP9 hydrolase inhibition | recombinant RBBP9, FP-Rh probe fluorescence polarization | inhibition, % at 7.94 µM | 220,000 tested, 0.2% active | AID 1515;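 active = inhibition above the campaign mean of all tested compounds plus 3 SD, cut at about 14% in these data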
Target sequence (O75884 whole entry, looked up): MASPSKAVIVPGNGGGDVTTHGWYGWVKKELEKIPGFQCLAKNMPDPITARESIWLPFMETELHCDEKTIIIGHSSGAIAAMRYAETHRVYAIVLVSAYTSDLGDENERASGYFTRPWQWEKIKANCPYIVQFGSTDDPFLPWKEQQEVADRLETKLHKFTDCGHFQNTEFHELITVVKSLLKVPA
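Controls: DMSO-treated enzyme wells and wells lacking RBBP9 | Material: RBBP9 protein | Technique: Fluorescence polarization | Replication: Single well per compound, no replicates | Buffer or medium: Tris-NaCl-Pluronic buffer, pH 8.0 | Timing: 30 min compound preincubation, 45 min probe labeling, 25 °C | Read-out basis: Percent inhibition from mP, scaled between DMSO and no-protein wells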
TNF necrop inh = inhibitors of TNF-alpha induced necroptosis in Jurkat FADD-/- cells. Jurkat FADD-/- TNF necroptosis rescue, ATP luminescence, 24 h; 0 = TNF only, 100 = no-TNF cells. 220,000 tested, 0.068% active. AID 463075. activation (protection from cell death), % at 10 µM;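 active = activation, meaning protection from cell death, of at least 50% relative to plate controls; inactive = activation below 50%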;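 note: necroptosis triggered by 40 ng/mL TNF-alpha added together with compound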
Large screens that a line does not name were inactive.

CC(C(=O)NCCSCc1cccc(Cl)c1)N(c1ccccc1)S(C)(=O)=O (centres undefined)	none (no result: p97 inhibitor, L929 necroptosis, Wee1 degr inh, RBBP9 inh, TNF necrop inh)
Cc1cccnc1NC(=S)NC(=O)c1cccs1	Wee1 degr inh 13
CC1(C)N([O-])C(c2ccccc2)=C[N+](=O)C1(C)C	Wee1 degr inh 9.3
O=c1c2ccccc2cnn1Cc1n[nH]c(=S)n1-c1ccc(F)c(Cl)c1	none
COC(=O)c1sccc1NC(=O)CC1C(=O)NCCN1C(=O)Nc1cc(Cl)ccc1OC (centres undefined)	Wee1 degr inh 8.9
Cc1cc(C)cc(N2C(=O)CSC2c2ccccn2)c1 (centres undefined)	none
O=C(COC(=O)c1ccc([N+](=O)[O-])s1)NCc1ccccc1	none
O=C(CNC(=S)N(Cc1ccccc1)Cc1cccnc1)NCCN1CCOCC1	none
COc1ccc(CC(=O)N2CCNC2=O)cc1	Wee1 degr inh 29
Nc1nn(-c2ccccc2)c(N)c1N=Nc1ccc2c(c1)OCO2	Wee1 degr inh 9.8
CCN1CCN(CCc2nc3cc([N+](=O)[O-])ccc3n2C)CC1	Wee1 degr inh 9.3
COc1ccccc1NC(=O)CSc1n[nH]c(-c2cccnc2)n1	none (no result: p97 inhibitor, L929 necroptosis, Wee1 degr inh, RBBP9 inh, TNF necrop inh)
Cc1ccc(S(=O)(=O)N2CCN(C3CC(=O)N(CCc4ccccc4)C3=O)CC2)cc1C (centres undefined)	Wee1 degr inh 9.9
Cc1ccc(-n2c(C(C)C)nc3oc4ccccc4c(=O)c3c2=O)cc1	Wee1 degr inh 10.3
COc1ccccc1-[n+]1c(C)cc(/C=C2\Sc3ccccc3N2C)cc1C	PfM18AAP inh 47.8
O=c1[nH]c2cc3c(cc2cc1CN(Cc1ccccc1)Cc1nnnn1Cc1ccco1)OCCO3	PfM18AAP inh 30
O=C(CNC(=S)NC(=O)c1ccco1)c1ccccc1	PfM18AAP inh 29
O=[N+]([O-])c1ccc(Sc2ncc3ccccn23)nc1	none
CN1CCN(c2ccccc2NC(=O)c2ccc(F)cc2)CC1	none
COC1=C/C(=C/c2c(N)n3nc(CC(=O)N4CCCC4)sc3nc2=O)C=CC1=O	none (no result: p97 inhibitor, L929 necroptosis, Wee1 degr inh, RBBP9 inh, TNF necrop inh)
COc1ncccc1-c1nnn(-c2ccc(Cl)nc2)n1	Wee1 degr inh 9.7
COc1ccc(CCNc2nc(=S)[nH]c3cc(OC)c(OC)cc23)cc1OC	L929 necroptosis 82.0
Cc1ccc(CN(C)C(=O)CCc2nc3sc4c(c3c(=O)[nH]2)CCCC4)o1	none (no result: p97 inhibitor, L929 necroptosis, Wee1 degr inh, RBBP9 inh, TNF necrop inh)
COc1ccc(CCN2C(=O)CC(NNc3ccc([N+](=O)[O-])cc3)C2=O)cc1OC (centres undefined)	none
CCOC(=O)c1sc(NC(=O)CSc2nc(C)cc(C)n2)c(C#N)c1C	none
CCOC(=O)c1ccc(N2CCOCC2)c(NC(=O)c2c(-c3ccccc3)noc2C)c1	Wee1 degr inh 10.5
COc1ccc(CNC(=O)c2cc3cccc(O)c3oc2=N)cc1	PfM18AAP inh 28.9 (no result: p97 inhibitor, L929 necroptosis, Wee1 degr inh, RBBP9 inh, TNF necrop inh)
N#Cc1c(NC(=O)CCC(=O)O)sc2c1CCCC2	none
CC(C)CN(/C=N/c1sc2c(c1C#N)CCCCC2)CC(C)C	none
Cc1cc(C)cc(C(=O)NCCC(=O)NCc2cc(=O)n(C)c(=O)n2C)c1	none (no result: p97 inhibitor, L929 necroptosis, Wee1 degr inh, RBBP9 inh, TNF necrop inh)
CC(=O)c1ccc(OCc2cc(C(=O)NCCc3ccc(Cl)cc3)no2)cc1	none (no result: p97 inhibitor, L929 necroptosis, Wee1 degr inh, RBBP9 inh, TNF necrop inh)
COc1ccc(/C=C/C(=O)Nc2cc(=O)n(C)c(=O)n2C)cc1	Wee1 degr inh 9.7
COc1ccc(C(=O)Nc2cc(=O)n(C)c(=O)n2C)cc1	none
CC(N)c1ccc(Cl)cc1Cl (centres undefined)	none
CC1CCc2nc(N)c(C#N)c(-c3ccncc3)c2C1 (centres undefined)	none
Cc1onc(-c2ccccc2)c1C(=O)OCC(=O)Nc1cc(S(=O)(=O)N2CCOCC2)ccc1Cl	none
COc1cc(-c2c(NC(=O)c3ccco3)oc3ccccc3c2=O)cc(OC)c1OC	none (no result: p97 inhibitor, L929 necroptosis, Wee1 degr inh, RBBP9 inh, TNF necrop inh)
c1ccc2c(N3CCCCC3)nnc(N3CCCCC3)c2c1	TNF necrop inh 78
O=C1C2Sc3[nH]c(=O)sc3C(c3ccccc3)C2C(=O)N1c1ccccc1 (centres undefined)	PfM18AAP inh 29.4
CCSc1nc(O)cc(=O)[nH]1	Wee1 degr inh 10.6
O=C(NCCN1CCOCC1)Nc1ccccc1	none
Nc1cc(N)c(OCC(F)(F)F)cc1OCC(F)(F)F	p97 inhibitor 19
CCN(CC)CCNC(=O)C1c2cc(OC)c(OC)cc2C(=O)N(C)C1c1cccs1 (centres undefined)	none
COc1ccc(C(=O)/C=C2\Sc3ccccc3N2C)cc1	none
CCOc1ccc(N(CC(=O)Nc2c(C)n(C)n(-c3ccccc3)c2=O)S(=O)(=O)c2ccccc2)cc1	Wee1 degr inh 11
COc1c(Br)cc([N+](=O)[O-])c(OC)c1C(=O)NC(=O)Nc1nc(C)cc(C)n1	none
CC(Sc1nnc(-c2cccs2)n1Cc1ccccc1)C(=O)NCc1ccc2c(c1)OCO2 (centres undefined)	Wee1 degr inh 10.4
COc1ccc2nc(SCC(=O)N3CCNC3=O)[nH]c2c1	Wee1 degr inh 9.0
CC(=O)c1ccc(C(C)(C)c2ccc(C(C)=O)s2)s1	Wee1 degr inh 9.3
COCCn1nnnc1CN(CCc1ccccc1)Cc1cc2cc(OC)ccc2[nH]c1=O	none
COc1cc(/C=C(\C#N)C(=O)NCc2ccccc2)ccc1OCc1ccc(C(=O)O)cc1	Wee1 degr inh 11
CC1(C)Oc2ccc3ccc(=O)oc3c2-c2cn[nH]c21	L929 necroptosis 75
CC1(C)CC(c2nc(-c3ccc(Cl)cc3)cs2)CCS1 (centres undefined)	p97 inhibitor 18
N#Cc1c(NC(=O)c2ccccc2)sc2c1CCC2	Wee1 degr inh 11
O=C(Nc1ccc2c(c1)OCO2)c1cncc(Br)c1	Wee1 degr inh 21
CC1(C)CC(=O)C=C(NNC(=O)OC(C)(C)C)C1	none
CC(C)CC(=O)NC(=S)Nc1ccc(N2CCCC2)c(Cl)c1	Wee1 degr inh 10.1
COc1ccc(OC)c(NC(=O)Nc2ccccc2C)c1	none
COc1ccc(C(=O)O)cc1S(=O)(=O)NC(C)C	none
COc1ccc(NC(=O)c2cc(F)c(F)cc2Cl)cc1Cl	Wee1 degr inh 9.1
COc1cc(C(=S)N2CCCCC2)ccc1OCC(=O)Nc1ccccc1Cl	none
Cc1ccc(NCc2ccccc2O)cc1C	Wee1 degr inh 10.0
COC(=O)c1cc(C)ccc1OCc1ccc([N+](=O)[O-])cc1	none
Oc1c(Br)cc(/C=N/n2c(-c3ccccc3)n[nH]c2=S)c(O)c1Br	none (no result: p97 inhibitor, L929 necroptosis, Wee1 degr inh, RBBP9 inh, TNF necrop inh)
O=S(=O)(c1ccc(Cl)s1)N1CCc2ccccc2C1	none
CCOC(=O)c1c(NCc2ccccc2)n[nH]c1C	none
